High-throughput results from PubChem BioAssay.
RAM inhibit – inhibitors of the yeast RAM network; S. cerevisiae dse1pr::URA3 reporter, 5-FOA growth OD615, 2 d; analog-sensitive cbk1-as2 kinase mutant strain; inhibition, % at 50 µM; hit rate 1.8% among 190,000; AID 868;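 active = inhibition above a set limit, 3 SD over mean compound inhibition, cut at about 8.4% in these data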;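 note: 0% = DMSO-only wells with no growth and 100% = 10 µM 1-NA-PP1 full growth; inhibition rescues growth on 5-FOA so higher OD means more RAM inhibition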
Yeast growth inh – chemicals that inhibit yeast BB579 growth in restrictive medium (lifespan-shortening candidates); S. cerevisiae BB579 growth, OD615, 48 h; inhibition, % at 10 µM; hit rate 0.51% among 140,000; AID 804;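 active = inhibition above a set limit, 3 SD over the mean compound inhibition, cut at about 44% in these data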
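Material: Saccharomyces cerevisiae DeaD strain BB579, replicative lifespan model yeast; buffer or medium: CSMM-D restrictive synthetic medium containing dextrose (glucose); compound: 10 µM single dose, DMSO 0.25%; timing: 48 h compound exposure at 30 °C after 4 h preincubation; signal: turbidity as optical density at 615 nm; benchmarks: positive control amphotericin B 10 µg/mL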
Yeast lifespan up – extends the lifespan of yeast; inhibition of the nicotinamide effect, % at 10 µM; S. cerevisiae growth with nicotinamide, OD615; deaD strain in restrictive glucose medium; AID 775; hit rate 0.68% among 130,000;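 active = inhibition above a set limit, placed 3 SD over the median of all compounds, cut at about 26% in these data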;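 note: 0% = nicotinamide-treated wells and 100% = cells grown without nicotinamide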
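assay system = DeaD-strain S. cerevisiae | buffer or medium = restrictive glucose medium | reagent = 1.5 mM nicotinamide | compound = 10 µM single point, 0.25% DMSO | incubation = 48 h compound exposure at 30 °C, humidified | signal = OD615 measurement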
RAM 5-FOA – RAM network inhibition, efflux-deficient strain; max inhibition, %; 1,200 tested, under 10 active; S. cerevisiae efflux-deficient reporter strain, 5-FOA growth OD615, 2 days; shares compounds with RAM inhibit; call rule not given here;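 note: plate controls were vehicle for no effect and reference inhibitor for full effect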
Numbers without * were called inactive; · = not tested or not shown. Only some compounds are listed: those with a hit (about 2.6% of all), similar ones and a draw of the others.

SMILES | RAM inhibit | Yeast growth inh | Yeast lifespan up | RAM 5-FOA
COc1ccc(CCNC(=O)c2ccccc2N(C)S(=O)(=O)c2ccccc2)cc1 | 0.0 | -29.6 | 5.5 | ·
CC(=O)NC(Cc1c[nH]c2ccccc12)C(=O)OCC(=O)N1CCCCCC1 (stereo not drawn) | 5.2 | · | · | ·
Cc1ccc(C2(CCNS(=O)(=O)c3ccc(C)cc3)CCOC(C(C)C)C2)cc1 (stereo not drawn) | 15.0* | -25.0 | 1.7 | 5.4
CCC1(C)CC(CCNS(=O)(=O)c2ccc(C)cc2)(c2ccc(C)cc2)CCO1 (stereo not drawn) | 15.9* | -52.8 | -15.0 | 3.6
Cc1ccc(S(=O)(=O)Cn2nnnc2CN(Cc2ccco2)Cc2cccs2)cc1 | 11.8* | -49.2 | 1.6 | 1.8
CC(NC(=O)CCSc1nc(-c2ccc3c(c2)OCO3)cc(C(F)(F)F)n1)c1ccccc1 (stereo not drawn) | 1.3 | -30.4 | -11.9 | ·
CCCCC(=O)Nc1cccc(-c2csc(-c3ccccc3)n2)c1 | 18.5* | -50.2 | 0.7 | 3.7
COc1ccc(Cn2c(C)nnc2-c2cnn(C)c2N)cc1 | 0.6 | · | · | ·
Cc1nn(C)c(C)c1CN(Cc1nc(CCC(C)C)no1)C(C)C | -0.2 | · | · | ·
O=C(CCCn1c(=S)[nH]c2ccsc2c1=O)Nc1ccc2c(c1)OCCO2 | 1.7 | · | · | ·
C=CCNC(=S)N/N=C/c1ccc(N(CC)Cc2ccccc2)cc1 | 15.1* | -12.9 | -1.2 | 3.1
Cc1ccc(C(=O)NCC(=O)OCc2csc(-c3ccccc3)n2)cc1 | 0.4 | -22.2 | -6.8 | ·
O=C(Nc1ccccc1)n1ccc(-c2ccc(-n3ccnc3)cc2)n1 | 0.7 | · | · | ·
O=S(=O)(c1ccccc1F)N(Cc1ccco1)Cc1nnc(-c2ccccc2Br)o1 | 17.3* | -31.8 | -2.1 | 1.4
CC(=O)C1=C(c2cccc([N+](=O)[O-])c2)N(C(C)=O)n2c(C)nnc2S1 | -0.1 | · | · | ·
CCOc1ccc(NC(=O)COc2ccc(C(=O)NCCc3ccccc3)cc2)cc1 | 3.1 | -10.7 | 2.0 | ·
CCn1c2ccccc2c2nc3ccccc3nc21 | 3.7 | 34.4 | -15.3 | ·
O=C1NC(CCc2ccccc2)C(=O)N1CCOc1cccc(Br)c1 (stereo not drawn) | 6.7 | · | · | ·
CCN(CC)S(=O)(=O)c1cccc(-c2nnc(SCCOc3ccccc3)o2)c1 | 13.2* | -79.1 | 10.0 | 3.1
COc1ccc(C2=C(CC(=O)O)C(=O)CC2)cc1 | 0.1 | -4.1 | -5.3 | ·
O=C(COC(=O)c1ccc2[nH]c3c(c2c1)CCCC3)Nc1ccccc1 | 3.3 | -28.4 | -5.2 | ·
CCOP(=O)(OCC)c1nc(-c2cccc3ccccc23)oc1NCc1ccc(OC)cc1 | 12.9* | · | · | 2.5
CCCCCCOC(=O)c1ccc(NC(=O)c2cc(OC)c(OC)c(OC)c2Br)cc1 | 11.5* | -21.7 | 0.9 | 3.7
COC(=O)CSc1nnnn1-c1ccccc1 | -0.8 | -48.8 | -10.7 | ·
C=CCOC(=O)C1=C(C)NC(=O)NC1c1ccc(Cl)cc1 (stereo not drawn) | 1.6 | -32.3 | -2.8 | ·
SMILES | RAM inhibit | Yeast growth inh | Yeast lifespan up | RAM 5-FOA
NC(=O)/C(=N\O)c1ccccc1 | 0.1 | -41.8 | -2.1 | ·
Oc1ccc(-c2nc3ccccn3c2NCc2ccco2)cc1 | 1.8 | -18.6 | -4.4 | ·
O=C(Cc1cccs1)N1CCN(c2nc(-c3ccc(Cl)cc3)cs2)CC1 | 14.5* | -66.1 | 2.5 | 1.1
COc1ccccc1N1C(=O)CCC1(C#N)c1ccccc1 (stereo not drawn) | -0.9 | -23.1 | -8.1 | ·
Cc1cc(C)n2nc(C(=O)NC3CCCc4ccccc43)nc2n1 (stereo not drawn) | 0.7 | · | · | ·
Cc1ccc(SCCNC(=O)c2ccc(C)c(S(=O)(=O)Nc3cccc(C)c3)c2)cc1 | 15.9* | -7.1 | 0.0 | 6.2
CCN(CC)S(=O)(=O)c1ccc(N2CCN(c3cccc(OC)c3)CC2)c([N+](=O)[O-])c1 | 13.3* | -27.8 | 11.8 | 5.3
NC(=O)NC(=O)CSc1nc(C2CCCCC2)n(-c2ccccc2)n1 | 3.5 | -24.8 | 4.2 | ·
Cc1c(Cl)cccc1NC(CC(=O)c1ccccc1)C(=O)OCC(=O)c1cccs1 (stereo not drawn) | 3.4 | 5.7 | -2.6 | ·
O=C(COc1ccccc1F)N1c2ccccc2CCc2ccccc21 | 2.7 | -6.2 | 0.6 | ·
COc1ccc(CCNC(=O)c2cc3c(C)nccc3[nH]c2=O)cc1OC | 2.2 | · | · | ·
COc1ccc(NC(=O)C23CC4CC(C2)CC(c2ccccc2)(C4)C3)c(OC)c1 | 12.6* | -24.8 | -0.4 | 4.2
CCOC(=O)c1sc(NC(=O)CCCn2nc([N+](=O)[O-])cc2C)c(C(=O)OCC)c1C | 12.8* | -1.5 | 1.7 | 1.5
CCC(c1nnc(SCC(=O)Nc2ccc(Cl)cc2C(F)(F)F)n1C1CCCCC1)N(C)C (stereo not drawn) | 0.0 | -35.6 | 3.8 | ·
Cc1ccccc1NC(=O)COC(=O)Cc1ccsc1 | -0.4 | · | · | ·
Clc1ccc(OCc2nnc(-c3ccccc3Br)o2)cc1 | 5.8 | -86.7 | -10.4 | ·
CCOCCOC(=O)COc1ccc2c(-c3ccccc3)cc(=O)oc2c1 | 0.0 | -9.2 | -5.4 | ·
